Test [1] relates to Nucleic Acid. Kind of test: Increase in thermal denaturation temperature of calf thymus DNA. It counts as functional. To be noted: Bos taurus.
Test [2] has as its system Nucleic Acid. Kind of test: Time constant of slowest dissociation step of drug from DNA complex. It counts as functional. The method in brief: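 Purified calf thymus DNA–drug complexes were held in 0.01 M phosphate buffer (pH 7.0) at 20 °C, with a DNA (nucleotide):drug ratio of 20:1. 5% NaDodSO4 was added to sequester free drug. Absorbance decay was followed over time at a wavelength chosen for each drug (430–492 nm). τ was taken as the time constant of the slowest dissociation step.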

The subject of another test is DNA (Bos taurus). Put plainly: Apparent binding constant for calf thymus DNA.

*1 amine or outer side, *2 acyl side, *3 side chain or, on linkers, in order; H or OH if unused. Where a SMILES comes first, the peptide text is derived from it. Bridges are numbered along the chain shown (N, C = ends). Roman numbers before positions name the chains, in order. [ ]: non-standard residue; d: D form. Actinocin(9to1) = Cc1c2oc3c(C)ccc(C(=O)[*:1])c3nc-2c(C(=O)[*:2])c(N)c1=O; NMeV = CN[C@H](C(=O)O)C(C)C; Sar = CNCC(=O)O

For orientation: ΔTm means the change in melting temperature against a reference sample. Consider `Cc1c2oc3c(C)ccc(C(=O)N[C@@H]4C(=O)N[C@H](C(C)C)C(=O)N5CCC[C@H]5C(=O)N(C)CC(=O)N(C)[C@@H](C(C)C)C(=O)O[C@@H]4C)c3nc-2c(C(=O)N[C@@H]2C(=O)N[C@H](C(C)C)C(=O)N3CCC[C@H]3C(=O)N(C)CC(=O)N(C)[C@@H](C(C)C)C(=O)O[C@@H]2C)c(N)c1=O` (I: T[dV]P[Sar][NMeV] / II: T[dV]P[Sar][NMeV]; ester I:1-I:C, II:1-II:C; linker I:N-II:N via Actinocin(9to1)), for which the thermal shift (ΔTm) in the test on Nucleic Acid [1] was 8 °C. Besides, the rel T in the test with Nucleic Acid [2] was determined as 100.
As to `Cc1c2oc3c(C)c(O)c(N)c(C(=O)N4OC(=O)[C@H](C(C)C)N(C)C(=O)CCNC(=O)[C@@H]5CCCN5C(=O)[C@H](C(C)C)NC(=O)[C@@H]4[C@@H](C)O)c3nc-2c(C(=O)N2OC(=O)[C@H](C(C)C)N(C)C(=O)CCNC(=O)[C@@H]3CCCN3C(=O)[C@H](C(C)C)NC(=O)[C@@H]2[C@@H](C)O)c/c1=N/Cc1ccc(Cl)c(Cl)c1`, the ΔTm in the test on Nucleic Acid [1] is 7 °C. Moreover, the rel T in the test with Nucleic Acid [2] amounted to 60. Further, the K app in the test on DNA (Bos taurus) came out at 2.6e+07 M⁻¹.
Consider `Cc1c2oc3c(C)c(O)c(N)c(C(=O)N4OC(=O)[C@H](C(C)C)N(C)C(=O)CCNC(=O)[C@@H]5CCCN5C(=O)[C@H](C(C)C)NC(=O)[C@@H]4[C@@H](C)O)c3nc-2c(C(=O)N2OC(=O)[C@H](C(C)C)N(C)C(=O)CCNC(=O)[C@@H]3CCCN3C(=O)[C@H](C(C)C)NC(=O)[C@@H]2[C@@H](C)O)cc1=N`, for which the thermal shift (ΔTm) in the test with Nucleic Acid [1] stood at 8 °C. Moreover, the rel T in the test with Nucleic Acid [2] amounted to 125. Besides, the K app in the test on DNA (Bos taurus) is 2.3e+07 M⁻¹.
In the case of `Cc1c2oc3c(C)c(O)c(N)c(C(=O)N4OC(=O)[C@H](C(C)C)N(C)C(=O)CCNC(=O)[C@@H]5CCCN5C(=O)[C@H](C(C)C)NC(=O)[C@@H]4[C@@H](C)O)c3nc-2c(C(=O)N2OC(=O)[C@H](C(C)C)N(C)C(=O)CCNC(=O)[C@@H]3CCCN3C(=O)[C@H](C(C)C)NC(=O)[C@@H]2[C@@H](C)O)c/c1=N/Cc1ccc[nH]1`, the ΔTm with Nucleic Acid [1] worked out at 16 °C. In the test on Nucleic Acid [2], this compound gave a rel T of 225. The K app with DNA (Bos taurus) came to 9.2e+07 M⁻¹.

For the origin of these results see ChEMBL document CHEMBL1122353, “DNA binding studies of 7-bulky-substituted actinomycin analogues” (J Med Chem, 1983).
